The source made the active and inactive calls.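 The calls were made as follows, unless noted: active = viability loss from added drug above about 55%, and viability with drug at most 40%, in both replicates (limit read from the data, passing the limit was not always enough); inconclusive = both conditions met in only one replicate; inactive = neither replicate meets both conditions.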

Test [1] can be described thus: Her2 expression decrease, cell viability multiplex – SKBR3 breast tumor cells, AlphaScreen, ATP viability, primary screen (AID 461;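 active = Her2 level under about 52% in both replicate screens, with viability over 70% of control, limit read from the data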;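 as to Her2 level: lower value means less Her2 protein in the cells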;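 as to viability: percent of carrier control wells set as 100% viability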). The settings on record: SKBR3 Her2 protein level, 18-24 h, measured here: SKBR3 viability, ATP luminescence, at 10 µM.
The target of test [2] is Receptor tyrosine-protein kinase erbB-2 (Homo sapiens) (UniProt P04626). The description is as above. The following applies: 18-24 h, at 10 µM, stronger effect = lower value.
Test [3] in a line: reduced viability of SK-BR-3 breast cancer cells – cell-based, 24 h, human, pilot screen (AID 572;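 active = viability at or below 10% of carrier control in both of two separate runs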;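 also: compound exposure lasted between 18 and 24 h rather than exactly 24 h; 100% = carrier-treated control wells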). The following applies: SK-BR-3 viability, CellTiter-Glo luminescence, at 10 µM, stronger effect = lower value.
A short description of test [4]: HUVEC growth inhibition – cell-based, human, primary screen (AID 575;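 active = viability at or below 30% in both replicate assays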;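 also: 100% = median of untreated cell wells with 0.1% DMSO on each plate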). The settings on record: HUVEC proliferation, CellTiter-Glo luminescence, 72 h; at 10 µM; stronger effect = lower value. An outline of the steps: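 material = primary HUVEC, no more than 12 passages | input = 1250 cells per well | controls = vehicle and MePR control wells | measured by = CTG luminescence | times = 72 h compound incubation | format = collagen-coated 384-well format | read-out = % viability vs DMSO wells | doses = single 10 µM dose, 0.1% DMSO, from 5x medium stock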

Test [5] in a line: H69AR cell proliferation blockers – human, duplicate replicates, primary screen (AID 580;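 active = viability at or under a set limit in both replicates, limit being median viability minus 3 SD, cut at about 48% in these data, passing the limit was not always enough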;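 also: 100% = mean luminescence of untreated wells and 0% = no signal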). The following applies: H69AR lung tumor cells viability, ATP luminescence, 72 h; at 10 µM; stronger effect = lower value.
Test [6] in a line: MRP1 drug-resistance reversers in H69AR cells – cell-based, doxorubicin co-treatment, pilot screen (AID 601). The settings on record: CellTiter-Glo, 72 h, at 10 µM; for differential viability (reversal): stronger effect = higher value.
The nature of test [7]: yeast transport mutant growth inhibition pilot in 384-well plates, post-Golgi transport modulator project (AID 636; in the data active = inhibition above about 31%). The following applies: absorbance 615 nm, about 18 h, stronger effect = higher value.
Test [8] can be described thus: growth suppression of yeast trafficking mutant, preliminary HTS, modulators of trafficking downstream of Golgi apparatus project, 1536-format plate, OD 615 nm (AID 637; in the data active = inhibition above about 30%). The following applies: yeast transport mutant growth, absorbance 615 nm, 18 h; stronger effect = higher value.
[9] abbreviates: H69AR cells + 2 uM doxorubicin, measured here: viability with 2 uM doxorubicin, stronger effect = lower value.
Where [10] appears, read: H69AR cells, compound alone cytotoxicity.

Chain of Receptor tyrosine-protein kinase erbB-2 (Homo sapiens) (P04626 whole entry, looked up): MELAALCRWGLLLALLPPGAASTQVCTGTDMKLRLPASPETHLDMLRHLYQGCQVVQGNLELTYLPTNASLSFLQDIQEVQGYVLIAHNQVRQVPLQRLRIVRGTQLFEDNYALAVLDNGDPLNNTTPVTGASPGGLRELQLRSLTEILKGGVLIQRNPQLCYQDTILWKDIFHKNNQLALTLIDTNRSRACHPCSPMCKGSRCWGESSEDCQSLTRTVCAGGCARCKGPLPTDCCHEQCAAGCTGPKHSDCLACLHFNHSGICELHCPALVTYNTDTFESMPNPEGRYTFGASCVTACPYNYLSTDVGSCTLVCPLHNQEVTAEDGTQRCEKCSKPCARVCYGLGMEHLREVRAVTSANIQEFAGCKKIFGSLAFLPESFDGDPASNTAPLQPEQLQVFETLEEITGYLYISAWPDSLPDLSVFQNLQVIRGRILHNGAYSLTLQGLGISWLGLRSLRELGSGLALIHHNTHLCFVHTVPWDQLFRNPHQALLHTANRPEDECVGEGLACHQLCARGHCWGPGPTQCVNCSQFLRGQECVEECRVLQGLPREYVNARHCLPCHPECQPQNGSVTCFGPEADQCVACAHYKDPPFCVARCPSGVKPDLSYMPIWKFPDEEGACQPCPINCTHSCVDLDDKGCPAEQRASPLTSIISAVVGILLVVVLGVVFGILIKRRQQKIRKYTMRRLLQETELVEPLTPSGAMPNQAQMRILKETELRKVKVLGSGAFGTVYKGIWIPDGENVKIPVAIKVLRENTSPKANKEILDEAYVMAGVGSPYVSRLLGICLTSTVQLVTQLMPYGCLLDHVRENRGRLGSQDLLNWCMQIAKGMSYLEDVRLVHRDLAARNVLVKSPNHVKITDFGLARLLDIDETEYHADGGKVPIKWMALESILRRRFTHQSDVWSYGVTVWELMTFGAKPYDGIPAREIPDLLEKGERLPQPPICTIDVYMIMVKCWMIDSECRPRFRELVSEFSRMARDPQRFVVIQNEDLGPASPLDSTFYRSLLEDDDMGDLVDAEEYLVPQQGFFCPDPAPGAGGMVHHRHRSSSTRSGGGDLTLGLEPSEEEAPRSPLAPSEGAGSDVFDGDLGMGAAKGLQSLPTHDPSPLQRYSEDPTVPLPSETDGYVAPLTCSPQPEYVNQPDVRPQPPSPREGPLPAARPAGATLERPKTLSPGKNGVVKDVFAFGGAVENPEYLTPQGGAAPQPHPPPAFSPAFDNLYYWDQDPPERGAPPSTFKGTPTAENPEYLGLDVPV

The viability is a read-out of living cells in per cent, often relative to untreated cells. For orientation: inhibition means the relative decrease from the control value, in per cent. Turning to `CCOC(OCC)P(=O)(C(C)C)C(C)C`, the viability in test [1] was 87%; in test [3], 87% (inactive); in test [4] it was 103% (inactive); in test [5], 91.8% (inactive); in test [6] (setting [9]), 88.6%; in test [6] (setting [10]) it was 91.8%. The Her2 level in test [2] was 87% (inactive). The differential viability (reversal) in test [6] (H69AR cells + 2 uM doxorubicin) is 3.12% (inactive). Also, the inhibition in test [7] is -1.17% (inactive); in test [8] it was -5.08% (inactive).

`COc1ccccc1N1CCN(C(=O)C2CCCO2)CC1` (stereo not given): the viability in test [1] was 98.5%; in test [3], 98.5% (inactive); in test [4], 90% (inactive); in test [5] it was 97.5% (inactive); in test [6] (setting [9]), 97.8%; in test [6] (setting [10]) it was 97.5%. For the same compound, the Her2 level in test [2] was 92.5% (inactive). Moreover, in test [6] (H69AR cells + 2 uM doxorubicin), the differential viability (reversal) is -0.265% (inactive). Moreover, the results for the inhibition in test [7] and in test [8] were -1.69% (inactive) and 1.8% (inactive), respectively.

With `CN(CC(=O)NCCC1=CCCCC1)S(=O)(=O)c1ccc2c(c1)CCC(=O)N2`, the viability in test [1] was 79%; in test [3], 79% (inactive); in test [4], 91.3% (inactive); in test [5], 110% (inactive); in test [6] (setting [9]), 91.7%; in test [6] (setting [10]), 110%. Further, the Her2 level in test [2] was 113% (inactive). For the same compound, in test [6] (H69AR cells + 2 uM doxorubicin), the differential viability (reversal) is 18% (inactive). In addition, the inhibition in test [7] is -2.27% (inactive); in test [8], -1.48% (inactive).

With `O=C(NCCc1ccccn1)c1ccc(COc2ccccc2)o1`, the viability in test [1] is 80%; in test [3], 80% (inactive); in test [4] it was 103% (inactive); in test [5] it was 102% (inactive); in test [6] (setting [9]), 95.3%; in test [6] (setting [10]) it was 102%. For the same compound, in test [2], the Her2 level is 100% (inactive). Further, in test [6] (H69AR cells + 2 uM doxorubicin), the differential viability (reversal) is 6.97% (inactive). Moreover, the inhibition in test [7] is -2.99% (inactive); in test [8], 0.33% (inactive).

For `COc1ccc(-c2noc(COc3ccc4ccccc4c3Br)n2)cc1OC`, the viability in test [1] was 129%; in test [3], 129% (inactive); in test [4], 112% (inactive); in test [5], 80.8% (inactive); in test [6] (setting [9]), 75.5%; in test [6] (setting [10]), 80.8%. Further, the Her2 level in test [2] is 104% (inactive). In test [6] (H69AR cells + 2 uM doxorubicin), the differential viability (reversal) was 5.36% (inactive). The inhibition was -4.21% (inactive) in test [7] and -3.23% (inactive) in test [8].

For the compound `COC(=O)c1ccc(-c2sc3nc(N4CCOCC4)c4c(c3c2N)CCCC4)o1`, the viability is 108% in test [1]; 108% (inactive) in test [3]; 74.4% (inactive) in test [4]; 91% (inactive) in test [5]; 92.2% in test [6] (setting [9]); 91% in test [6] (setting [10]). In addition, the Her2 level in test [2] was 104% (inactive). Moreover, the differential viability (reversal) in test [6] (H69AR cells + 2 uM doxorubicin) is -1.13% (inactive). The results for the inhibition in test [7] and in test [8] were -4% (inactive) and 27.3% (inactive), respectively.

As for `O=C(O)CCC1(C(=O)O)OCCc2ccccc21` (stereo not given), the viability is 112% in test [1]; 112% (inactive) in test [3]; 107% (inactive) in test [4]; 97.5% (inactive) in test [5]; 90.3% in test [6] (setting [9]); 97.5% in test [6] (setting [10]). For the same compound, the Her2 level in test [2] is 83% (inactive). The differential viability (reversal) in test [6] (H69AR cells + 2 uM doxorubicin) is 7.12% (inactive). The inhibition in test [7] was -5.54% (inactive); in test [8], 2.86% (inactive).

On to `CCOC(=O)CC(=O)CSc1[nH]c(=O)cc(C)c1C#N`, for which the viability in test [1] was 87.5%; in test [3] it was 87.5% (inactive); in test [4] it was 99.3% (inactive); in test [5], 108% (inactive); in test [6] (setting [9]) it was 104%; in test [6] (setting [10]) it was 108%. Moreover, the Her2 level in test [2] was 106% (inactive). Besides, the differential viability (reversal) in test [6] (H69AR cells + 2 uM doxorubicin) was 4.69% (inactive). Moreover, the inhibition was -4.8% (inactive) in test [7] and -0.16% (inactive) in test [8].

On to `CC(C(=O)N1CCc2ccccc21)N1CCc2ccccc2C1` (stereo not given), for which the viability in test [1] is 82%; in test [3] it was 82% (inactive); in test [4], 93.7% (inactive); in test [5], 91.6% (inactive); in test [6] (setting [9]) it was 102%; in test [6] (setting [10]) it was 91.6%. Further, the Her2 level in test [2] is 79% (inactive). Further, the differential viability (reversal) in test [6] (H69AR cells + 2 uM doxorubicin) is -10.2% (inactive). Also, the inhibition in test [7] was -0.53% (inactive); in test [8] it was -3.11% (inactive).

In the case of `COC(=O)c1c(-c2cccs2)csc1NC(=O)CN1CCOCC1`, the viability in test [1] was 103%; in test [3], 103% (inactive); in test [4] it was 86.6% (inactive); in test [5] it was 82.1% (inactive); in test [6] (setting [9]), 81.4%; in test [6] (setting [10]), 82.1%. Further, in test [2], the Her2 level was 98.5% (inactive). Also, the differential viability (reversal) in test [6] (H69AR cells + 2 uM doxorubicin) is 0.685% (inactive). In addition, the inhibition in test [7] was -0.13% (inactive); in test [8] it was -1.13% (inactive).

In the case of `COCCN(CC(=O)NCc1ccccc1)C(=O)CCC(=O)Nc1ccccn1`, the viability is 112% in test [1]; 112% (inactive) in test [3]; 103% (inactive) in test [4]; 92.9% (inactive) in test [5]; 91.5% in test [6] (setting [9]); 92.9% in test [6] (setting [10]). For the same compound, in test [2], the Her2 level is 90.5% (inactive). Further, the differential viability (reversal) in test [6] (H69AR cells + 2 uM doxorubicin) was 1.44% (inactive). Besides, the inhibition in test [7] was -4.8% (inactive); in test [8], 1.94% (inactive).

Regarding `CC(=O)NS(=O)(=O)c1ccc(NC(=O)c2ccccc2F)cc1`, the viability was 72% in test [1]; 72% (inactive) in test [3]; 87.3% (inactive) in test [4]; 99.4% (inactive) in test [5]; 95.5% in test [6] (setting [9]); 99.4% in test [6] (setting [10]). In addition, in test [2], the Her2 level was 95% (inactive). The differential viability (reversal) in test [6] (H69AR cells + 2 uM doxorubicin) was 3.83% (inactive). For the same compound, the inhibition in test [7] was 0% (inactive); in test [8], 2.33% (inactive).

`CC(C(=O)N1CCCCC1)n1ncn2cccc2c1=O` (stereo not given): the viability in test [1] was 93.5%; in test [3] it was 93.5% (inactive); in test [4] it was 94.2% (inactive); in test [5], 102% (inactive); in test [6] (setting [9]), 85.1%; in test [6] (setting [10]) it was 102%. Besides, the Her2 level in test [2] was 93.5% (inactive). Besides, the differential viability (reversal) in test [6] (H69AR cells + 2 uM doxorubicin) was 17.3% (inactive). Moreover, the inhibition is -1.58% (inactive) in test [7] and -2.91% (inactive) in test [8].

For `CCOC(=O)c1[nH]c2ccc(Br)cc2c1NC(=O)CNC`, the viability was 93% in test [1]; 93% (inactive) in test [3]; 101% (inactive) in test [4]; 87.3% (inactive) in test [5]; 87.5% in test [6] (setting [9]); 87.3% in test [6] (setting [10]). Moreover, in test [2], the Her2 level was 99.5% (inactive). Also, the differential viability (reversal) in test [6] (H69AR cells + 2 uM doxorubicin) is -0.115% (inactive). The inhibition in test [7] is -2.37% (inactive); in test [8], 8.85% (inactive).

With `Cc1ccc(S(=O)(=O)NCCNC(=O)c2ccccc2)cc1`, the viability in test [1] is 99%; in test [3], 99% (inactive); in test [4] it was 105% (inactive); in test [5], 99.2% (inactive); in test [6] (setting [9]), 79.5%; in test [6] (setting [10]) it was 99.2%. In addition, the Her2 level in test [2] is 82% (inactive). Moreover, the differential viability (reversal) in test [6] (H69AR cells + 2 uM doxorubicin) is 19.7% (inactive). In addition, the inhibition in test [7] is -8.92% (inactive); in test [8], -0.83% (inactive).

On to `CCc1ccc(NC(=O)CSc2nnc(Cc3cccn3C)n2-c2ccc(OC)cc2)cc1`, for which the viability in test [1] is 86%; in test [3], 86% (inactive); in test [4], 61.1% (inactive); in test [5], 95.6% (inactive); in test [6] (setting [9]) it was 99.9%; in test [6] (setting [10]), 95.6%. Moreover, in test [2], the Her2 level was 75% (inactive). Besides, the differential viability (reversal) in test [6] (H69AR cells + 2 uM doxorubicin) was -4.31% (inactive). Also, the inhibition in test [7] is 1.03% (inactive); in test [8], 4.5% (inactive).

For the origin of these results see PubChem BioAssay.
